System: Rattus norvegicus
Test: Tested in vivo for serotonin syndrome antagonizing activity in rat at a dose of 4 mg/kg
Conditions: not given

`CSc1ccc([C@@H]2CN3CCC[C@H]3c3ccccc32)cc1` was tested, and the inhibition in vivo at 4 mg/kg was 4.5%.

System: Mus musculus
Test: In vivo effect on Tetrabenazine ptosis activity in mice following i.p. administration.
Assay type: functional
Conditions: ip

Compared with `Clc1ccc([C@@H]2CN3CCC[C@@H]3c3ccccc32)cc1`, `CSc1ccc(C2CN3CCC[C@@H]3c3ccccc32)cc1` (stereo in doubt; 3b) is 2.9-fold higher in ED50: 0.14 mg/kg for the first, 0.4 mg/kg for the second.

First: c1ccc([C@@H]2CN3CCC[C@@H]3c3ccccc32)cc1
Second: Clc1ccccc1C1CN2CCC[C@@H]2c2ccccc21 (some centres not stated)
The ED50 of the first is 2.4-fold lower: 0.07 mg/kg for the first, 0.17 mg/kg for the second.

Compared with `Br.CCSc1ccc(C2CN3CCCC3c3ccccc32)cc1` (configuration not stated), `CS(=O)(=O)c1ccc(C2CN3CCCC3c3ccccc32)cc1` (configuration not stated) is 10-fold higher in ED50: ~3 mg/kg for the first, 30 mg/kg for the second.

`CSc1ccc(C2CN3CCC[C@@H]3c3c(Cl)cccc32)cc1.Cl` (some centres not stated) and `CSc1ccc(C2CN3CCC[C@H]3c3c(Cl)cccc32)cc1.Cl` (some centres not stated) are the same in ED50: 3 mg/kg for the first, 3 mg/kg for the second.

Going from `Br.CSc1ccc(C2CN3CCCC3c3c(C)cccc32)cc1` (configuration not stated) to `CSc1ccc(C2CN3CCCC3c3ccc(Cl)cc32)cc1.Cl` (configuration not stated), the ED50 rises from ~1 mg/kg to > 3 mg/kg.

Going from `COc1ccccc1C1CN2CCCC2c2ccccc21` (configuration not stated) to `CC(=O)Nc1ccc(C2CN3CCCC3c3ccccc32)cc1` (configuration not stated), the ED50 falls from ~0.3 mg/kg to 0.04 mg/kg (7.5-fold).

Going from `FC(F)(F)c1ccc(C2CN3CCCC3c3ccccc32)cc1` (configuration not stated) to `Clc1ccc(C2CN3CCCC3c3cc(Cl)ccc32)cc1` (configuration not stated), the ED50 rises from ~2 mg/kg to 4 mg/kg (2-fold).

`COc1ccc(OC[C@H]2CN(C)CC[C@@H]2c2ccccc2)cc1` [FEMOXETINE] was tested, and the ED50 was 2.1 mg/kg.

Target: dopamine transporter (Rattus norvegicus)
Test: Tested in vitro for dopamine(DA) neuronal uptake inhibition
Conditions: not given

Compared with `CSc1ccc(C2CN3CCC[C@@H]3c3c(Cl)cccc32)cc1.Cl` (some centres not stated), `Br.CSc1ccc(C2CN3CCCC3c3c(C)cccc32)cc1` (configuration not stated) is 5-fold lower in Ki: 290 nM for the first, 57.7 nM for the second.

First: CSc1ccc(C2CN3CCCC3c3ccc(Cl)cc32)cc1.Cl (configuration not stated)
Second: Clc1ccc(C2CN3CCCC3c3cc(Cl)ccc32)cc1 (configuration not stated)
The Ki of the first is 32-fold higher: 103 nM for the first, 3.2 nM for the second. The second binds more tightly here.

`FC(F)(F)c1ccc(C2CN3CCCC3c3ccccc32)cc1` (configuration not stated) was tested, and the Ki was 128 nM.

System: Rattus norvegicus
Test: Tested in vivo for serotonin syndrome antagonizing activity in rat at a dose of 4 mg/kg on oral administration
Assay type: functional
Conditions: not given

`COc1ccccc1C1CN2CCCC2c2ccccc21` (configuration not stated) gave an inhibition in vivo at 4 mg/kg of 5.2%.

Same assay, conditions: read-out: Inhibition

`CS(=O)(=O)c1ccc(C2CN3CCCC3c3ccccc32)cc1` (configuration not stated) was tested, and the inhibition in vivo at 4 mg/kg was 1.5%.

System: Mus musculus
Test: Tested in vivo for head twitches antagonizing activity in mice at a dose of 2 mg/kg
Assay type: functional
Conditions: not given
Outline: (§1)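 Male Swiss CD-1 mice (19–24 g), 10 per dose, received test compound s.c. 30 min later they got a subthreshold dose of L-5-hydroxytryptophan (50 mg/kg i.p.). After 15 min acclimation, presence or absence of head twitches was scored over 2 min. Results were expressed as percent responding or as ED50 by probit analysis, using at least three doses.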

Molecule `Clc1ccc(C2CN3CCCC3c3cc(Cl)ccc32)cc1` (configuration not stated) has an inhibition in vivo at 2 mg/kg of 30%.

System: dopamine transporter (Rattus norvegicus)
Test: Tested in vitro for dopamine(DA) neuronal uptake inhibition
Conditions: not given
Remark: another data set of the same source

For `CSc1ccc(C2CN3CCC[C@H]3c3c(Cl)cccc32)cc1.Cl` (some centres not stated), the Inhibition was 10%.

System: Rattus norvegicus
Test: Tested in vivo for serotonin syndrome antagonizing activity in rat
Assay type: functional
Conditions: not given

Compared with `Clc1ccccc1C1CN2CCC[C@@H]2c2ccccc21` (some centres not stated), `CSc1ccc(C2CN3CCC[C@@H]3c3ccccc32)cc1` (stereo in doubt; 3b) is lower in ED50: > 25 mg/kg for the first, 0.2 mg/kg for the second.

Going from `CC(=O)Nc1ccc(C2CN3CCCC3c3ccccc32)cc1` (configuration not stated) to `COc1ccc(OC[C@H]2CN(C)CC[C@@H]2c2ccccc2)cc1` [FEMOXETINE], the ED50 rises from 1.37 mg/kg to 11.4 mg/kg (8.3-fold).

System: Rattus norvegicus
Test: Tested in vivo for serotonin syndrome antagonizing activity in rat at a dose of 4 mg/kg
Assay type: functional
Conditions: not given

With `FC(F)(F)c1ccc(C2CN3CCCC3c3ccccc32)cc1` (configuration not stated) the inhibition in vivo at 4 mg/kg was 5.8%.

System: Rattus norvegicus
Test: Tested in vivo for serotonin syndrome antagonizing activity in rat at a dose of 5 mg/kg
Assay type: functional
Conditions: not given

Going from `Clc1ccc([C@@H]2CN3CCC[C@@H]3c3ccccc32)cc1` to `Clc1ccc(C2CN3CCCC3c3cc(Cl)ccc32)cc1` (configuration not stated), the inhibition in vivo at 5 mg/kg falls from 52% to 22%.

System: Mus musculus
Test: Tested in vivo for head twitches antagonizing activity in mice at a dose of 5 mg/kg
Assay type: functional
Conditions: not given
Outline: as §1

`CSc1ccc(C2CN3CCC[C@H]3c3c(Cl)cccc32)cc1.Cl` (some centres not stated) and `CSc1ccc(C2CN3CCCC3c3ccc(Cl)cc32)cc1.Cl` (configuration not stated) are the same in inhibition in vivo at 5 mg/kg: 30% for the first, 30% for the second.

System: Mus musculus
Test: Tested in vivo for head twitches antagonizing activity in mice
Assay type: functional
Conditions: not given

In the case of `CSc1ccc(C2CN3CCC[C@@H]3c3ccccc32)cc1` (stereo in doubt; 3b), the ED50 is reported as 0.081 mg/kg.

Same assay, conditions: Mus musculus; read-out: ED50

First: CSc1ccc([C@@H]2CN3CCC[C@H]3c3ccccc32)cc1
Second: Br.CCSc1ccc(C2CN3CCCC3c3ccccc32)cc1 (configuration not stated)
The ED50 of the first is 19-fold higher: ~10 mg/kg for the first, 0.54 mg/kg for the second.

Going from `Clc1ccc([C@@H]2CN3CCC[C@@H]3c3ccccc32)cc1` to `CS(=O)(=O)c1ccc(C2CN3CCCC3c3ccccc32)cc1` (configuration not stated), the ED50 rises from 0.76 mg/kg to ~5 mg/kg (6.6-fold).

`c1ccc([C@@H]2CN3CCC[C@@H]3c3ccccc32)cc1` and `Clc1ccccc1C1CN2CCC[C@@H]2c2ccccc21` (some centres not stated) cannot be ordered by ED50: > 25 mg/kg for the first, > 25 mg/kg for the second.

First: CSc1ccc(C2CN3CCC[C@@H]3c3c(Cl)cccc32)cc1.Cl (some centres not stated)
Second: Br.CSc1ccc(C2CN3CCCC3c3c(C)cccc32)cc1 (configuration not stated)
The ED50 of the first is 6.5-fold higher: 1.04 mg/kg for the first, 0.16 mg/kg for the second.

First: COc1ccccc1C1CN2CCCC2c2ccccc21 (configuration not stated)
Second: CC(=O)Nc1ccc(C2CN3CCCC3c3ccccc32)cc1 (configuration not stated)
The ED50 of the first is 2.6-fold higher: 0.81 mg/kg for the first, 0.31 mg/kg for the second.

First: FC(F)(F)c1ccc(C2CN3CCCC3c3ccccc32)cc1 (configuration not stated)
Second: COc1ccc(OC[C@H]2CN(C)CC[C@@H]2c2ccccc2)cc1 [FEMOXETINE]
The ED50 of the first is 6-fold lower: 0.55 mg/kg for the first, 3.3 mg/kg for the second.

System: Rattus norvegicus
Test: Tested in vivo for serotonin syndrome antagonizing activity in rat at a dose of 40 mg/kg
Assay type: functional
Conditions: read-out: Inhibition

Molecule `Br.CCSc1ccc(C2CN3CCCC3c3ccccc32)cc1` (configuration not stated) has an inhibition in vivo at 40 mg/kg of 36%.

Target: norepinephrine transporter (Rattus norvegicus)
Test: Tested in vitro for norepinephrine (NE) neuronal uptake inhibition
Conditions: not given

Going from `CSc1ccc(C2CN3CCC[C@@H]3c3c(Cl)cccc32)cc1.Cl` (some centres not stated) to `Br.CSc1ccc(C2CN3CCCC3c3c(C)cccc32)cc1` (configuration not stated), the Ki falls from 23.1 nM to 11.5 nM (2-fold).

Going from `CSc1ccc(C2CN3CCCC3c3ccc(Cl)cc32)cc1.Cl` (configuration not stated) to `Clc1ccc(C2CN3CCCC3c3cc(Cl)ccc32)cc1` (configuration not stated), the Ki falls from 16.2 nM to 3.2 nM (5.1-fold). The second binds more tightly here.

`FC(F)(F)c1ccc(C2CN3CCCC3c3ccccc32)cc1` (configuration not stated) gave a Ki of 10.6 nM.

System: norepinephrine transporter (Rattus norvegicus)
Test: as above
Conditions: not given
Remark: another data set of the same source

Work on `CSc1ccc(C2CN3CCC[C@H]3c3c(Cl)cccc32)cc1.Cl` (some centres not stated) yielded an Inhibition of 10%.

Target: serotonin transporter (Rattus norvegicus)
Test: Tested in vitro for serotonin(5-HT) neuronal uptake inhibition
Conditions: not given

Going from `CSc1ccc(C2CN3CCC[C@@H]3c3c(Cl)cccc32)cc1.Cl` (some centres not stated) to `CSc1ccc(C2CN3CCC[C@H]3c3c(Cl)cccc32)cc1.Cl` (some centres not stated), the Ki rises from 3 nM to ~100 nM (33-fold). The first binds more tightly here.

Compared with `Br.CSc1ccc(C2CN3CCCC3c3c(C)cccc32)cc1` (configuration not stated), `CSc1ccc(C2CN3CCCC3c3ccc(Cl)cc32)cc1.Cl` (configuration not stated) is 3.6-fold higher in Ki: 2.4 nM for the first, 8.6 nM for the second.

System: Mus musculus
Test: In vivo effect on Tetrabenazine motor activity in mice following i.p. administration.
Assay type: functional
Conditions: ip

`CSc1ccc([C@@H]2CN3CCC[C@H]3c3ccccc32)cc1` and `CSc1ccc(C2CN3CCC[C@@H]3c3ccccc32)cc1` (stereo in doubt; 3b) cannot be ordered by ED50: > 30 mg/kg for the first, > 30 mg/kg for the second.

Compared with `Clc1ccc([C@@H]2CN3CCC[C@@H]3c3ccccc32)cc1`, `Br.CCSc1ccc(C2CN3CCCC3c3ccccc32)cc1` (configuration not stated) is higher in ED50: 0.39 mg/kg for the first, > 10 mg/kg for the second.

First: c1ccc([C@@H]2CN3CCC[C@@H]3c3ccccc32)cc1
Second: Clc1ccccc1C1CN2CCC[C@@H]2c2ccccc21 (some centres not stated)
The ED50 of the first is lower: 0.34 mg/kg for the first, > 60 mg/kg for the second.

Compared with `CSc1ccc(C2CN3CCC[C@@H]3c3c(Cl)cccc32)cc1.Cl` (some centres not stated), `CSc1ccc(C2CN3CCC[C@H]3c3c(Cl)cccc32)cc1.Cl` (some centres not stated) is 3-fold lower in ED50: 3 mg/kg for the first, ~1 mg/kg for the second.

`Br.CSc1ccc(C2CN3CCCC3c3c(C)cccc32)cc1` (configuration not stated) and `CSc1ccc(C2CN3CCCC3c3ccc(Cl)cc32)cc1.Cl` (configuration not stated) cannot be ordered by ED50: > 3 mg/kg for the first, > 3 mg/kg for the second.

Going from `COc1ccccc1C1CN2CCCC2c2ccccc21` (configuration not stated) to `CC(=O)Nc1ccc(C2CN3CCCC3c3ccccc32)cc1` (configuration not stated), the ED50 falls from ~0.6 mg/kg to 0.04 mg/kg (15-fold).

`FC(F)(F)c1ccc(C2CN3CCCC3c3ccccc32)cc1` (configuration not stated) and `COc1ccc(OC[C@H]2CN(C)CC[C@@H]2c2ccccc2)cc1` [FEMOXETINE] cannot be ordered by ED50: > 3 mg/kg for the first, 3.5 mg/kg for the second.
